Here are results for 36 sequences from the array DNA melting data of Ke et al. (doi:10.1101/2024.01.08.574731).

Data set [1] in a line: melting temperature; fluorescence melt of hairpins on a sequencing array, two-state fit, raised by 9.35 °C to match UV melts. The note with it: sodium 0.088 M. The essentials: (§1)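 Folding enthalpy and melting temperature were estimated with bootstrapped two-state fits and combined across four replicates by inverse-variance weighting, with fitted temperatures raised by 9.35 °C to match UV melts. The data were Cy3 fluorescence of library hairpins, with annealed Cy3 and quencher oligos, on a sequenced MiSeq flow cell in 50 mM Na-HEPES pH 8.0, 25 mM NaCl, imaged in 2.5 °C steps up to 60 °C and normalised to pre-quench Cy3 and control constructs.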

Data set [2] in a line: folding enthalpy; higher = less favourable; fluorescence melt of hairpins on a sequencing array, two-state fit. The note with it: sodium 0.088 M. The gist of the method:
as §1

As for GTAGACACGAAAGTGTAC (((..(((....)))))), the Tm in data set [1] turned out to be 32 °C. The folding enthalpy in data set [2] was -10.5 kcal/mol.
The matching figures for GTAGACGAAAGTCCATAC ((((((....)))..))): 26 °C and -10.2 kcal/mol.
Turning to GTAGACGAAAGTCTATAC ((((((....)))..))), the Tm in data set [1] amounted to 42.6 °C. The folding enthalpy in data set [2] was -12.2 kcal/mol.
As for GTAGACGAAAGTCTTTAC ((((((....)))..))), the Tm in data set [1] stood at 29.3 °C. Further, the folding enthalpy in data set [2] is -10.4 kcal/mol.
On to GTAGACGGAAACGCCTAC ((((.((....)).)))), for which, in data set [1], the Tm was found to be 45.3 °C. Further, the folding enthalpy in data set [2] is -32.3 kcal/mol.
The matching figures for GTAGACGGAAACGTTTAC (((.(((....))).))): 41.5 °C and -33.2 kcal/mol.
Take GTAGAGAAATCTAC (((((....))))): in data set [1], the Tm was 35.5 °C. In data set [2], the folding enthalpy was -12.6 kcal/mol.
GTAGAGACGAAAGTCTAC (((..(((....)))))): the Tm in data set [1] was 36 °C. Besides, the folding enthalpy in data set [2] was -11.7 kcal/mol.
On to GTAGAGCGAAAGCTTTAC (((.(((....))).))), for which, in data set [1], the Tm came out at 47.5 °C. Moreover, the folding enthalpy in data set [2] was -24.4 kcal/mol.
With GTAGAGGGAAACCTTTAC (((.(((....))).))), in data set [1], the Tm came out at 31 °C. Moreover, the folding enthalpy in data set [2] was -28.7 kcal/mol.
The matching figures for GTAGAGGGAAACTTCTAC (((((.(....).))))): 35 °C and -21.5 kcal/mol.
With GTAGATCGAAAGATGTAC (((.(((....))).))), the Tm in data set [1] came to 42.6 °C. In addition, the folding enthalpy in data set [2] was -31.6 kcal/mol.
The matching figures for GTAGCAGCGAAAGCTTAC (((..(((....)))))): 26.8 °C and -10.3 kcal/mol.
As for GTAGCAGGAAACTACTAC ((((.((....)).)))), in data set [1], the Tm is 35 °C. Moreover, the folding enthalpy in data set [2] is -24.4 kcal/mol.
For GTAGCAGGAAACTGTTAC (((.(((....))).))) the same measures were 40.5 °C and -30.4 kcal/mol.
On to GTAGCCGAAAGGCACTAC ((((((....)))..))), for which the Tm in data set [1] was determined as 48.5 °C. Besides, the folding enthalpy in data set [2] is -12.5 kcal/mol.
The matching figures for GTAGCCGAAAGGCCTAC ((((((....))).))): 45 °C and -12.5 kcal/mol.
Turning to GTAGCCGAAAGGCGTTAC ((((((....)))..))), the Tm in data set [1] amounted to 38.9 °C. Besides, the folding enthalpy in data set [2] was -8 kcal/mol.
For GTAGCCGGAAACGGTTAC (((.(((....))).))) the same measures were 51.3 °C and -37.7 kcal/mol.
For GTAGCGACGAAAGTCTAC (((..(((....)))))) the same measures were 26.9 °C and -13.2 kcal/mol.
The matching figures for GTAGCGGGAAACCGCCAC ((.((((....)))).)): 38.7 °C and -11.7 kcal/mol.
Take GTAGCGGGAAACTGCTGC (.(((.(....).))).): in data set [1], the Tm came out at 44.2 °C. For the same sequence, the folding enthalpy in data set [2] was -22.6 kcal/mol.
The matching figures for GTAGCTGCGAAAGCATAC (((..(((....)))))): 31.3 °C and -10.1 kcal/mol.
Take GTAGCTGGAAACAGCCAC ((.((((....)))).)): in data set [1], the Tm turned out to be 37.7 °C. In data set [2], the folding enthalpy is -14.3 kcal/mol.
Turning to GTAGGAGAAATCCTAC ((((((....)))))), in data set [1], the Tm is 47.3 °C. Besides, the folding enthalpy in data set [2] was -26.7 kcal/mol.
Take GTAGGAGGAAACTCCTGC (.(((((....))))).): the Tm in data set [1] came out at 46.8 °C. In addition, in data set [2], the folding enthalpy was -22.3 kcal/mol.
As for GTAGGAGGAAACTTCTAC ((((.((....)).)))), in data set [1], the Tm is 37.4 °C. Further, the folding enthalpy in data set [2] was -27 kcal/mol.
Turning to GTAGGCCCGAAAGGGTAC (((..(((....)))))), the Tm in data set [1] amounted to 32.9 °C. Besides, the folding enthalpy in data set [2] is -11.1 kcal/mol.
The matching figures for GTAGGCCGAAAGGCATAC (((.(((....))).))): 61.9 °C and -33.2 kcal/mol.
For GTAGGCGAAAGCCAATAC ((((((....)))..))) the same measures were 33.6 °C and -9.29 kcal/mol.
In the case of GTAGGCGAAAGCCATTAC ((((((....)))..))), in data set [1], the Tm is 23 °C. Also, the folding enthalpy in data set [2] was -7.44 kcal/mol.
As for GTAGGCGAAAGCCGGTAC ((((((....)))..))), the Tm in data set [1] amounted to 42.2 °C. Also, the folding enthalpy in data set [2] is -10.7 kcal/mol.
The matching figures for GTAGGCGCGAAAGCGTAC (((..(((....)))))): 34.9 °C and -9.85 kcal/mol.
On to GTAGGCGGAAACGTCTGC (.((.((....)).)).), for which the Tm in data set [1] came out at 41.6 °C. Also, in data set [2], the folding enthalpy was -23 kcal/mol.
The matching figures for GTAGGGAAACCTAC (((((....))))): 46.2 °C and -25 kcal/mol.
For GTAGGGCGAAAGCCGTAC (((.(((....))).))) the same measures were 56.8 °C and -23.6 kcal/mol.
